Screening results: PubChem, Johns Hopkins Ion Channel Center
Most compounds without a hit are left out; they make up all but 3.5% or so of the library.
RGS4 inh = RGS4 inhibitors, primary screen, cell-based, HEK293 M3R inducible RGS4, calcium flux | B-score at 10 µM | AID 463165, 2010 | Regulator of G-protein signaling 4 (Homo sapiens), P49798 | 310,000 tested, 0.45% active | Fluo-4 calcium flux; hits give high values; triggered by carbachol at its EC20;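 active = B-score, a plate-corrected calcium signal, over three deviations above library mean, with baseline fluorescence within five deviations of library mean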;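 note: RGS4 expression induced by doxycycline in cells with stable M3 receptor; B-score is computed from the integrated fluorescence ratio over baseline after carbachol; higher B-score means a larger calcium signal and so more RGS4 inhibition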
RGS4 pot = RGS4 potentiators or activators, primary screen, cell-based, HEK293 M3R inducible RGS4, calcium flux; carbachol calcium flux Fluo4; hits give low values; B-score at 10 µM; 310,000 tested, 0.92% active; AID 463111, 2010;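 active = B-score of the integrated calcium signal more than 4 SD below the library mean, with starting fluorescence not abnormally high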;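 note: negative B-score means reduced calcium response which marks RGS4 activation or potentiation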
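Detection: kinetic calcium fluorescence imaging with Fluo4-AM dye, 2 µM / Material: HEK293 cells with stable M3R and inducible RGS4 / Schedule: recording 10 s baseline at 1 Hz, 100 s post-agonist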
MrgX1 allo act = positive allosteric modulators of MrgX1, primary screen, HEK293 cells, Fluo-4 calcium flux; B-score at 10 µM; AID 588675, 2011; Mas-related G-protein coupled receptor member X1 (Homo sapiens), Q96LB2; FDSS; hits give high values; 310,000 tested, 0.63% active;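 active = plate-corrected calcium response at least 3 library SD above typical, normal starting fluorescence, not activating the receptor alone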;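 note: compound read alongside a low EC10 to EC30 dose of BAM8-22 agonist; peak minus trough fluorescence over baseline measured at the second addition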
Target sequence (Q96LB2 whole entry, looked up): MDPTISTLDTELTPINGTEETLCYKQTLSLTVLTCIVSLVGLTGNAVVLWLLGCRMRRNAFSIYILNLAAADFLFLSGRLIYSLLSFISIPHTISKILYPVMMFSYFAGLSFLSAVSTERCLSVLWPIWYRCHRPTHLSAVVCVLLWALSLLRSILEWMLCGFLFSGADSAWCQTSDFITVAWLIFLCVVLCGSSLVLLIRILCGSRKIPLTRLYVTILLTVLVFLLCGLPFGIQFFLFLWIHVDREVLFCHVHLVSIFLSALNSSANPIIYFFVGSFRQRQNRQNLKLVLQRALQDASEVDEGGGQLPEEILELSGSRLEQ
MrgX1 antagonist = antagonists of human MrgX1 receptor, primary screen, HEK293 cells, Fluo-4 calcium flux; Mas-related G-protein coupled receptor member X1 (Homo sapiens), Q96LB2; BAM8-22 antagonism; hits give low values; B-score at 10 µM; 310,000 tested, 1.3% active;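 active = calcium-response B-score plate-corrected more than 3 library SD below zero, starting fluorescence within 5 deviations, no agonist response on first addition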;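 note: peak minus trough fluorescence over baseline after final BAM8-22 challenge near maximal dose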
MrgX1 ag = agonists of human MrgX1 receptor, primary screen, HEK293 cells, Fluo-4 calcium flux; Mas-related G-protein coupled receptor member X1 (Homo sapiens), Q96LB2; Fluo-4 calcium fluorescence, agonist mode; hits give high values; B-score at 10 µM; 310,000 tested, 0.44% active; AID 588627, 2011;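 active = calcium response B-score plate-corrected fluorescence ratio at least 3 library SD, with starting fluorescence B-score inside 5 SD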
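Material: HEK293 cells stably expressing human MrgX1 receptor | Quantity: 15,000 cells per well | Times: Cells plated overnight, dye loaded 0.5 h 37 °C, 0.5 h room temperature | Measured by: Kinetic Fluo-4 NW fluorescence of intracellular calcium | Control set: Positive and negative controls per plate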
Numbers without * were called inactive.

How did COc1ccc2c(c1)cc1n2CCN2CCCN=C12 do in these assays?
RGS4 inh: inactive; RGS4 pot: inactive; MrgX1 allo act: inactive; MrgX1 antagonist: inactive; MrgX1 ag: inactive

How did CCc1ccccc1NC(=O)CN(C)C(=O)CSc1nc2cc(Cl)ccc2s1 do in these assays?
RGS4 inh: inactive; RGS4 pot: inactive; MrgX1 allo act: inactive; MrgX1 antagonist: inactive; MrgX1 ag: inactive

How did Cc1cc(C)cc(N(CCC#N)C(=O)COC(=O)c2ccccc2SCC(=O)N2CCCC2)c1 do in these assays?
RGS4 inh: inactive; RGS4 pot: -7.1*; MrgX1 allo act: inactive; MrgX1 antagonist: inactive; MrgX1 ag: inactive

How did O=C(CN1CCCC1)N1c2ccccc2Sc2ccc(C(F)(F)F)cc21 do in these assays?
RGS4 inh: inactive; RGS4 pot: -8.1*; MrgX1 allo act: inactive; MrgX1 antagonist: inactive; MrgX1 ag: inactive

How did CCC(=O)Oc1ccc(NC(=O)CSCc2ccccc2)cc1 do in these assays?
RGS4 inh: inactive; RGS4 pot: inactive; MrgX1 allo act: inactive; MrgX1 antagonist: inactive; MrgX1 ag: inactive

What do the screens show for `O=C(CSCc1ccco1)c1ccc(Cl)s1`?
RGS4 inh: inactive; RGS4 pot: inactive; MrgX1 allo act: inactive; MrgX1 antagonist: inactive; MrgX1 ag: inactive

What do the screens show for `O=C1C2C3C=CC(C3)C2C(=O)N1CCN1CCN(Cc2ccc([N+](=O)[O-])cc2)CC1` (centres undefined)?
RGS4 inh: inactive; RGS4 pot: inactive; MrgX1 allo act: inactive; MrgX1 antagonist: inactive; MrgX1 ag: inactive

What do the screens show for `COc1ccc(CCC(=O)OCc2csc(CC(=O)Nc3ccccc3C)n2)cc1`?
RGS4 inh: inactive; RGS4 pot: inactive; MrgX1 allo act: inactive; MrgX1 antagonist: inactive; MrgX1 ag: inactive

Results for S=C(Nc1ccccc1)Nc1cc(Cl)ccc1Oc1ccccc1 ?
RGS4 inh: inactive; RGS4 pot: inactive; MrgX1 allo act: 9.1*; MrgX1 antagonist: inactive; MrgX1 ag: inactive

Results for COC(=O)c1sc(NC(=S)NNC(=O)c2c(Br)c(C)nn2C)c(C(=O)OC)c1C ?
RGS4 inh: inactive; RGS4 pot: inactive; MrgX1 allo act: inactive; MrgX1 antagonist: -5.1*; MrgX1 ag: inactive

What do the screens show for `COc1cccc(C2=CC(c3ccc(N(C)C)cc3)n3ncnc3N2)c1` (centres undefined)?
RGS4 inh: inactive; RGS4 pot: inactive; MrgX1 allo act: inactive; MrgX1 antagonist: inactive; MrgX1 ag: 48*

What do the screens show for `CCCCCC(=O)Nc1cccc(C2=NOC3(C2)C[C@@H](C(N)=O)N(C(=O)c2cc([N+](=O)[O-])cc([N+](=O)[O-])c2)C3)c1` (some centres undefined)?
RGS4 inh: inactive; RGS4 pot: inactive; MrgX1 allo act: inactive; MrgX1 antagonist: -6.1*; MrgX1 ag: inactive

What do the screens show for `Cc1ccc(S(=O)(=O)NCC(=O)N2CCN(S(=O)(=O)c3ccc(Cl)cc3)CC2)cc1C`?
RGS4 inh: inactive; RGS4 pot: inactive; MrgX1 allo act: inactive; MrgX1 antagonist: inactive; MrgX1 ag: inactive

Results for CCN(C(=O)CN1C(=O)S/C(=C\c2cccc(OC)c2)C1=O)C1CCS(=O)(=O)C1 (centres undefined) ?
RGS4 inh: inactive; RGS4 pot: inactive; MrgX1 allo act: inactive; MrgX1 antagonist: inactive; MrgX1 ag: inactive

How did CCOC(=O)C1=C(C)NC2=C(C(=O)CCC2)C1c1ccc(N(C)C)cc1 (centres undefined) do in these assays?
RGS4 inh: inactive; RGS4 pot: inactive; MrgX1 allo act: inactive; MrgX1 antagonist: inactive; MrgX1 ag: inactive

How did COc1ccc2[nH]c3c(c2c1)CCN1C(=O)N([C@@H](C)C(=O)NCc2ccccc2OC)C(=O)[C@]31C do in these assays?
RGS4 inh: inactive; RGS4 pot: inactive; MrgX1 allo act: inactive; MrgX1 antagonist: inactive; MrgX1 ag: inactive
